Assay outcomes: PubChem, several laboratories
Only some compounds are listed: those with a hit (about 2.6% of all), similar ones and a draw of the others.
rCAG binder: binds r(CAG) RNA repeats | hit rate 1.3% among 370,000 | AID 651821 | inhibition, % at 3 µM | r(CAG) RNA repeat, TO-PRO-1 dye displacement fluorescence;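 active means inhibition above the plate cutoff, the mean of all test compounds on that plate plus 3 SD, cut at about 35% in these data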;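 further: 0% = DMSO alone and 100% = 100 µM mitoxantrone as full dye displacement; higher means more dye released from RNA so lower well fluorescence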
Scp1 inh: inhibitors of human Scp-1 phosphatase; hit rate 0.88% among 340,000; Q9GZU7; Recombinant Scp1, phosphopeptide, malachite green phosphate absorbance; inhibition, % at 20 µM;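 active means inhibition above about 50% at 20 µM, limit read from the data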;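 further: plate controls were DMSO wells with enzyme for no effect and wells lacking enzyme for full effect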
Target sequence (Q9GZU7 76-261 limits assumed): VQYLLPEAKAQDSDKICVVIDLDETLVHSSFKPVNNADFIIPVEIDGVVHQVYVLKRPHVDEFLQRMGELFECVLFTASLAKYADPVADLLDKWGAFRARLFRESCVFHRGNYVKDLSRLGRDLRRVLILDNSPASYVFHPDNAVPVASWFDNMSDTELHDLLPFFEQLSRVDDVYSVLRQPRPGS
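assay system = SCP-1 phosphatase catalytic domain, residues 76-261 | buffer or medium = 50 mM Tris acetate pH 5.5, 0.005% Tween-20, 10 mM MgCl2 | incubation = enzyme reaction 45 min at room temperature, colour 5 min, stabilisation 30 min | signal = Phosphate-binding colour reagent, absorbance read at 630 nm | measure = % inhibition at 20 µM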
NadD inh: NadD (S. aureus) enzyme inhibition; purified NadD enzyme, colorimetric absorbance read-out; inhibition, % at 20 µM; hit rate 0.78% among 360,000; AID 602399; in the data active means inhibition above about 26%
STEP inh: inhibitors of human striatal-enriched phosphatase STEP; hit rate 0.25% among 360,000; P54829; AID 588621; recombinant STEP, OMFP fluorogenic substrate, fluorescence; inhibition, % at 20 µM;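 active means inhibition at 20 µM, scaled per plate between control wells, above about 37%, limit read from the data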;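 further: 0% = DMSO with enzyme and substrate and 100% = substrate only without enzyme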
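Also added – OMFP at 25 µM · Test system – STEP tyrosine phosphatase · Technique – FITC-channel fluorescence of OMFP product · Schedule – 20 min at room temperature, dark · Evaluation – control-normalized % inhibition with plate pattern correction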
LMPTP block: blocks human LMPTP phosphatase; P24666; recombinant LMPTP-A, OMFP fluorogenic substrate, fluorescence intensity; inhibition, % at 20 µM; hit rate 0.22% among 360,000;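 active means compounds that cut the enzyme signal by at least half of the control window in the single-dose screen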;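 further: plate controls were DMSO wells with enzyme plus substrate for no effect and substrate without enzyme for full effect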
Target sequence (P24666 whole entry, looked up): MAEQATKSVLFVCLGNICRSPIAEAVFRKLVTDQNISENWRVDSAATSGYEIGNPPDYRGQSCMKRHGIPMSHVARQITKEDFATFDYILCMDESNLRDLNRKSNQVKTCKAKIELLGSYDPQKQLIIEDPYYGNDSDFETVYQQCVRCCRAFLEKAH
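Test system: LMPTP-A phosphatase enzyme; input: 0.625 nM LMPTP-A final; reagent: OMFP substrate, 400 µM final; compound dosing: 20 µM single dose, 3% DMSO; incubation: 50 min dark incubation at room temperature; measured by: endpoint fluorescence intensity from OMFP dephosphorylation; measure: % inhibition relative to no-enzyme and uninhibited control wells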
NadD inh conf: NadD (S. aureus) inhibition, single concentration confirmation. shares compounds with NadD inh. purified S. aureus NadD, colorimetric enzyme assay. inhibition, % at 20 µM. hit rate 13% among 2,000. AID 624309; in the data active means inhibition mostly above about 42%, no sharp cut-off; inactive means mostly below about 42%
* = called active by the depositor; nt = no result given.

SMILES | rCAG binder | Scp1 inh | NadD inh | STEP inh | LMPTP block | NadD inh conf
O=C(N[C@H](Cc1ccccc1)C(=O)NCCN1CCOCC1)[C@H]1O[C@@H](n2ccc(=O)[nH]c2=O)[C@H](O)[C@@H]1O | 2 | nt | nt | nt | nt | nt
CC(C)(O)c1ccccc1CC[C@@H](SCC1(CC(=O)O)CC1)c1cccc(/C=C/c2ccc3ccc(Cl)cc3n2)c1 | nt | 4 | 51* | -2 | 2 | 56*
C#CCOCCOCCOCCNc1nc(N2CCN(C(=O)CCCCCCCCCCNC(=O)[C@@H](CCSC)n3cc(CCO)nn3)CC2)nc(N2CCN(C(=O)CCCCCCCCCCNC(=O)[C@H](CCC(=O)O)n3cc(CCCCCN)nn3)CC2)n1 | nt | 24 | 41* | 4 | -4 | 48*
Oc1ccc(C[C@H]2CNC(=S)N2CC2CCCN2C[C@H](Cc2ccccc2)N2C[C@H](Cc3ccc(O)cc3)N(CCc3ccccc3)C2=S)cc1 (some centres undefined) | 22 | 30 | 53* | -2 | 3 | 58*
C#CCN(C[C@H]1[C@H](OC(=O)NCc2ccccc2)[C@H](OC(=O)NCc2ccccc2)C[C@H]2C(=O)N(c3ccccc3)C(=O)[C@@H]12)S(=O)(=O)c1ccc(C)cc1 | 20 | nt | 35* | 2 | 0 | 48*
O=C(CC1c2ccccc2C=C(c2ccsc2)N1c1ccc(-c2cccnc2)cc1)C1CC1 (centres undefined) | 9 | nt | 33* | nt | 6 | 12
O=C(N[C@H](Cc1ccccc1)C(=O)NCCCc1ccccc1)[C@H]1O[C@@H](n2ccc(=O)[nH]c2=O)[C@H](O)[C@@H]1O | 0 | nt | nt | nt | nt | nt
N#C/C(=C\c1cccc(Oc2ccc(C(F)(F)F)cc2[N+](=O)[O-])c1)c1nc2ccccc2[nH]1 | 18 | 24 | 38* | 4 | 3 | 10
O=C(NNC(=S)NC(=O)c1sc2ccccc2c1Cl)c1ccc(Cl)cc1 | 25 | -11 | 36* | 4 | 5 | 13
O=C(Nc1nc(-c2ccccn2)cs1)c1ccc(-c2ccccc2F)o1 | 15 | -6 | 40* | 2 | 5 | 18
N=c1c(C(=O)NCc2ccccc2)cc2c(=O)n3ccccc3nc2n1Cc1ccco1 | 9 | 8 | 31* | 3 | 34 | 10
CCCCCCc1c[nH]c2ccc(O)c(-c3ccccc3)c12 | 7 | nt | nt | nt | nt | nt
COc1ccccc1CNc1nc(Nc2cccc(-c3cnco3)c2)c2sccc2n1 | 8 | nt | 40* | 3 | 51* | 15
COC(=O)[C@]12C[C@H](CC(=O)NCc3ccccc3)C(=O)N(Cc3ccco3)C1=C[C@H](C(C)(C)C)O[C@@H]2C | 1 | nt | nt | nt | nt | nt
C=CCN(C(=O)[C@@H](C)[C@@H](O)c1ccc(C(C)=O)cc1)c1ccccc1 | 3 | nt | nt | nt | nt | nt
CCOC(=O)CC[C@@]1(C(=O)OCC)C[C@@H](CC(=O)NCCc2ccccc2OC)C(=O)N2CCCC=C21 | 1 | nt | nt | nt | nt | nt
COc1ccc(Br)cc1/C=N/NC(=O)c1ccc(OC)c(OC)c1 | 3 | 0 | 3 | 2 | 0 | nt
O=C(N/N=C/c1ccc(Br)s1)c1ccccc1[N+](=O)[O-] | 0 | -7 | -4 | -1 | 1 | nt
COc1ccc(-c2csc(NC(=S)NC(=O)c3cccs3)n2)cc1OC | 31 | -8 | 8 | 2 | 4 | nt
CC(C)(C)OC(=O)/C=C/[C@H](CCCCl)Sc1ccc(C(C)(C)C)cc1 | 1 | nt | nt | nt | nt | nt
CCCc1c(Cc2cccc(F)c2)ncn1CCc1ccccc1OC | 1 | nt | nt | nt | nt | nt
O=C(N/N=C/C=C/c1ccco1)c1ccncc1 | 8 | 2 | 9 | 0 | 0 | nt
COc1cc(/C=C(\C#N)c2nc3ccccc3[nH]2)ccc1Oc1ccc([N+](=O)[O-])cn1 | 17 | 9 | 33* | 0 | 3 | 18
COc1cc(OC)cc(C(=O)N/N=C/c2ccc(OC)c(COc3ccc4ccccc4c3)c2)c1 | 17 | -17 | 40* | 2 | 3 | 11
CC(=O)Oc1ccc(C(=O)[C@H]2[C@H]3C(=O)N(c4cccc5ccccc45)C(=O)[C@H]3[C@@H]3C=CC=NN32)cc1 | 26 | -7 | 45* | -2 | 1 | 24
SMILES | rCAG binder | Scp1 inh | NadD inh | STEP inh | LMPTP block | NadD inh conf
COc1ccc(Br)cc1C1CC(=O)N2CN(C)CSC2=C1C#N (centres undefined) | 17 | -5 | 4 | 18 | 10 | nt
Cc1[nH]c2ccccc2c1/C=C/c1nc2ccccc2c(=O)n1-c1cccc([N+](=O)[O-])c1 | 11 | 9 | 23 | -1 | 1 | nt
COCCN(CCOC)C(=O)[C@H](CCc1ccccc1)NC(=O)[C@H]1O[C@@H](n2cnc3c(N)ncnc32)[C@H](O)[C@@H]1O | -1 | nt | nt | nt | nt | nt
C[C@H]1COc2cc(Br)ccc2S(=O)(=O)N1Cc1cn(CCC2OCCO2)nn1 | 1 | nt | nt | nt | nt | nt
C#CCN1CC(N(C)CCOC(=O)c2ccc([N+](=O)[O-])cc2)CS1(=O)=O (centres undefined) | 2 | nt | nt | nt | nt | nt
Cc1ccc(S(=O)(=O)NCC(=O)N2CCN(c3ccccn3)CC2)s1 | 0 | nt | nt | nt | nt | nt
N=c1ccn2c(n1)O[C@H]1[C@H](O)[C@@H](CO)O[C@H]12 | -1 | -7 | 0 | -3 | -1 | nt
O=C1/C(=C/c2ccc(O)c([N+](=O)[O-])c2)SC(=S)N1Cc1ccccc1 | 7 | -4 | 17 | 3 | -1 | nt
CCOc1ccc(C=NNc2ccc(S(=O)(=O)Nc3ccccc3C(=O)O)cc2[N+](=O)[O-])cc1 | nt | 45 | 34* | 36 | 97* | 76*
Cc1nn(-c2ccc([N+](=O)[O-])cc2)c2c1C(c1cccc(Br)c1)N1C(=N2)C(=O)Nc2ccccc21 (centres undefined) | 9 | -5 | 31* | 3 | 4 | 13
Cc1ccc(S(=O)(=O)Nc2ccc(Nc3nccn4c(-c5ccccc5Oc5ccccc5)cnc34)cc2)cc1 | 21 | nt | 36* | 0 | 2 | 64*
COCCNC(=O)c1cnn2c(C(F)F)cc(-c3ccc(C)cc3)nc12 | -1 | -5 | 11 | -3 | 1 | nt
O=C1NC(=O)/C(=C/c2ccc(-c3cccc([N+](=O)[O-])c3)o2)S1 | 16 | 4 | 45* | 5 | 28 | 5
CC(c1ccco1)N(C(=O)c1cc(Cl)cc(Cl)c1)c1ccccn1 (centres undefined) | -5 | -3 | 1 | -1 | 1 | nt
NC(CSC1(c2cccc3ccccc23)c2ccccc2-c2ccccc21)C(=O)O (centres undefined) | 21 | 0 | 42* | 1 | 2 | 64*
CC(C)C[C@H]1CN([C@@H](Cc2ccc(O)cc2)CN2CCC[C@H]2CN2C(=O)C(=O)NC[C@@H]2Cc2ccccc2)C(=O)C(=O)N1CC1CCCCCC1 | 7 | nt | 30* | nt | 2 | 35
